In ChEMBL document CHEMBL1152330, “Cytotoxic triterpenoid alkaloids from Buxus microphylla” (J Nat Prod, 2009):

Experiments:
HepG2 = experiment: Cytotoxicity against human HepG2 cells after 72 hrs by MTT assay; type: functional, cell-based; settings: HepG2, 72 h
How it was run: (§1)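 Cells grown in RPMI-1640 with 10% heat-inactivated bovine serum, L-glutamine, penicillin/streptomycin and 10 mM HEPES pH 7.4, at 37 °C, 5% CO2. Seeded, allowed to adhere 24 h, then exposed at 0.01–100 µg/mL (tenfold steps) for 72 h, triplicate wells. MTT 4 h, SDS–isobutanol–HCl solubilization 12–20 h. OD 570 nm versus DMSO controls. IC50 by LOGIT.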

K562 = experiment: Cytotoxicity against human K562 cells after 72 hrs by MTT assay; type: functional, cell-based; settings: K562, 72 h; how it was run: as §1

Row | SMILES | IC50 (HepG2) [µM] | IC50 (K562) [µM]
1 | CC(C)C(=O)N[C@H]1CC[C@]23C[C@]24CC[C@]2(C)[C@@H]([C@H](C)N(C)C)[C@H](OC(=O)c5ccccc5)C[C@@]2(C)[C@@H]4C=CC3[C@]1(C)CO (stereo partly specified) [BUXMICROPHYLLINE F] | 20.1 | 2.95
2 | C=C1C2CC[C@@H]3[C@]4(CC[C@]5(C)[C@@H](C(C)=O)[C@H](O)C[C@@]35C)C[C@]24CC[C@@H]1NC (stereo partly specified) [CYCLOMICROBUXININE] | > 100 | > 100
3 | C=C1C2CC[C@@H]3[C@]4(CC[C@]5(C)[C@@H](C(C)=O)[C@H](O)C[C@@]35C)C[C@]24CC[C@@H]1N(C)C (stereo partly specified) [BUXIPPINE K] | 57.1 | 35.3
4 | C/C=C1/C(=O)C[C@@]2(C)[C@@H]3CCC4C(C)(C)[C@@H](NC)CC[C@@]45C[C@@]35CC[C@]12C (stereo partly specified) | > 100 | 1.7
5 | C[C@@H]([C@H]1[C@H](OC(=O)c2ccccc2)C[C@@]2(C)[C@@H]3CCC4[C@@]5(CC[C@H](NC(=O)c6ccccc6)[C@@]4(C)CO)C[C@@]35CC[C@]12C)N(C)C (stereo partly specified) [BUXMICROPHYLLINE E] | 39.7 | > 100
6 | COc1ccc(/C=C/C(=O)N[C@H]2CC[C@]34C[C@]35CC[C@]3(C)[C@@H]([C@H](C)N(C)C)[C@H](O)C[C@@]3(C)[C@@H]5CCC4[C@]2(C)CO)cc1O (stereo partly specified) [BUXMICROPHYLLINE G] | 0.89 | 4.44
7 | C/C=C1\C(=O)C[C@@]2(C)[C@@H]3CCC4C(C)(C)[C@@H](NC)CC[C@@]45C[C@@]35CC[C@]12C (stereo partly specified) [Z-buxenone] | 14.9 | 5.61
8 | C=C1C2CC[C@@H]3[C@]4(CC[C@]5(C)/C(=C\C)C(=O)C[C@@]35C)C[C@]24CC[C@@H]1NC (stereo partly specified) [BIXMICROPHYLLINE B] | 0.78 | 0.37
